CHO parental Ca = counter-screen for OX1R antagonists: effect in parental CHO cells | 330,000 compounds, 0.63% hits | inhibition, % at 5.6 µM | parental CHO-K1, ATP-induced calcium, Fluo-8 fluorescence;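 active = inhibition above that plate's mean sample inhibition plus 3 SD, cut at about 26% in these data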
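Material – parental CHO cells · Reagent – ATP stimulus · Compound – single nominal dose of 5.6 µM per compound · Detection – Fluo-8 fluorescence · Read-out basis – percent inhibition of calcium signal · Controls – ATP-challenged DMSO wells low, unchallenged DMSO wells high · Repeats – no replicates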
GPR7 antagonist = human neuropeptides B/W receptor 1 antagonism; inhibition, % at 4.4 µM; 290,000 compounds, 1.1% hits; GPR7-expressing cells, fluorescence antagonist assay; in the data active = inhibition above about 16%, passing the limit was not always enough;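 also: cells stimulated with the agonist NPW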
Target sequence (P48145 whole entry, looked up): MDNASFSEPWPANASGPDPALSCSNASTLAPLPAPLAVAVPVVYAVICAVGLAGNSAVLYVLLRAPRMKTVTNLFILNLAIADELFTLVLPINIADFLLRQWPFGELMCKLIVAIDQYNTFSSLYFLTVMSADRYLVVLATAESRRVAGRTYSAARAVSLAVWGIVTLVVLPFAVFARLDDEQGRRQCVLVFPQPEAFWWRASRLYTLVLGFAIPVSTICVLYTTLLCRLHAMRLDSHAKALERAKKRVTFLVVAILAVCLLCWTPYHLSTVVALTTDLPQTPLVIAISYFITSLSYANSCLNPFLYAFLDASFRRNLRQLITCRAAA
OX1R antag-1 = antagonists of human orexin 1 receptor (OX1R); OX1R-expressing cells, FRET antagonist read-out; inhibition, % at 6.6 µM; 330,000 compounds, 1.8% hits; AID 485270; in the data active = inhibition mostly above about 38%, no sharp cut-off; inactive = mostly below about 40%
GalR3 antagonist = human GalR3 antagonism; O60755; HEK293 GalR3-CNG cAMP membrane potential fluorescence; galR3 body fused to GalR1 C-terminus; inhibition, % at 3 µM; 360,000 compounds, 0.44% hits; AID 651719;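 active = inhibition above the screen-wide average plus 3 SD, cut at about 13% in these data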;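 also: forskolin and galanin both at EC90 stimulate the cells; cAMP rise reported by CNG channel membrane potential dye signal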
Target sequence (O60755 1-299 limits assumed): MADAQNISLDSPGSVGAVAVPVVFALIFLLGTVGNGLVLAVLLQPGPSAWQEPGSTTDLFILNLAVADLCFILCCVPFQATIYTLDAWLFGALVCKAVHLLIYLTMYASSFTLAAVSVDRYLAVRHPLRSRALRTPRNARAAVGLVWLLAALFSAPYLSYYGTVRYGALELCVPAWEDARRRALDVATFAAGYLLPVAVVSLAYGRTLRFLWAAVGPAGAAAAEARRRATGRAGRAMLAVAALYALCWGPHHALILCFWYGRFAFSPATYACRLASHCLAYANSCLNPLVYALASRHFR
OX1R antag-2 = human HCRTR1 antagonism; O43613; CHO/OX1R cells, Fluo-8 calcium fluorescence, orexin A; inhibition, % at 5 µM; 330,000 compounds, 0.43% hits; AID 434989;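 active = inhibition above its plate's threshold, mean inhibition of all tested compounds on the plate plus 3 SD, cut at about 37% in these data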
A number is an active result; – = inactive; · = not tested or not shown; + = active, no number. Only some compounds are listed: those with a hit (about 3.1% of all), similar ones and a draw of the others.

SMILES | CHO parental Ca | GPR7 antagonist | OX1R antag-1 | GalR3 antagonist | OX1R antag-2
O=C1c2cccc3c([N+](=O)[O-])ccc(c23)C(=O)N1CCc1ccccn1 | – | – | – | – | –
Cc1ccc(S(=O)(=O)N2CCC[C@H]2C(=O)Nc2ccccc2C)cc1 | – | · | 48 | – | –
COc1ccc(C(=O)NCCNc2nc3ccc(C)cc3cc2C#N)cc1OC | – | – | – | – | –
Cc1c(-c2nc(N)nc(Nc3ccccc3F)n2)oc2ccccc12 | – | – | 38.8 | – | –
COc1ccc(CN2C(=O)c3ccccc3C2C(=O)NCCc2ccccc2)c(OC)c1 (stereo not given) | – | – | – | – | –
O=C(Nc1ccc(F)cc1)C1CCN(c2ncnc3c2nc2n3CCCCC2)CC1 | 64.6 | – | – | – | –
CCOC(=O)C1(Cc2ccccc2)CCN(Cc2cccc3c2OCO3)CC1 | – | – | 72 | – | –
CCOC(=O)/C(N=Nc1c(C)n(C)n(-c2ccccc2)c1=O)=C(/O)c1ccccc1 | – | – | 52.4 | – | –
O=C(/C=C/c1ccccc1[N+](=O)[O-])NCc1cccnc1 | – | – | 61 | – | –
COCCCN1C(=O)C(=O)/C(=C(/O)c2ccc(S(=O)(=O)N3CCOCC3)cc2)C1c1ccc(OC)cc1 (stereo not given) | – | – | – | – | –
CC(=O)c1sc(N/N=C/c2cccc(O)c2)nc1C | – | – | – | – | –
CCN1CCN(CCNC(=O)c2ccc(/C=C3/Sc4ccccc4N(Cc4cccc(Cl)c4)C3=O)cc2)CC1 | – | – | – | – | –
O=C(CSc1cn(CCNC(=O)c2ccccc2)c2ccccc12)NCc1ccco1 | – | – | 41 | · | –
O=c1oc2ccc3ccccc3c2cc1-c1nnc(-c2ccccc2)o1 | – | – | 74 | – | –
Cc1ccc(NS(=O)(=O)c2ccc(NC(=O)c3ccc(Br)o3)cc2)c(C)c1 | 36 | – | – | – | –
Cc1ccc(NC(=O)CSc2nnc(-c3cccnc3)s2)cc1 | – | – | – | – | –
CCc1nnc(N2C(=O)c3cccc4cccc(c34)C2=O)s1 | – | – | 71 | – | –
CCCCC(=O)NC1(C(F)(F)F)NC(=O)N(Cc2ccccc2)C1=O (stereo not given) | – | – | – | – | –
Cc1ccc(S(=O)(=O)N2CCCC2C(=O)NCc2ccccc2F)cc1 (stereo not given) | – | – | – | – | –
Cc1ccc(N=Nc2ccc(O)c3ncccc23)cc1 | 59 | – | – | – | –
CC(C)NC(=O)COc1nncc2ccccc12 | – | – | – | – | –
COC(=O)/C=C1/S/C(=N/NC(=O)c2ccc(Cl)cc2Cl)NC1=O | – | – | – | – | –
Cc1c(N=N/C(C(=O)Nc2ccccc2)=C(/O)c2ccccc2)c(=O)n(-c2ccccc2)n1C | – | – | – | – | –
Cc1ccc2c(c1)-c1c(cnn1CC(=O)N1CCCN(Cc3ccccc3F)C1)CO2 | – | – | 43 | · | –
COC(=O)c1ccc(CNC(=O)COC(=O)c2cc(Cl)nc(Cl)c2)cc1 | – | – | – | – | –
SMILES | CHO parental Ca | GPR7 antagonist | OX1R antag-1 | GalR3 antagonist | OX1R antag-2
CC1(C)C=Cc2c(ccc3c2OC[C@H](c2ccc(O)cc2O)C3)O1 | 79.2 | · | – | – | 51.9
CC(Oc1ccccc1)C(=O)OCC(=O)Nc1ccc2c(c1)OCO2 (stereo not given) | – | · | – | – | –
Cc1ccc(S(=O)(=O)OCC(=O)Nc2ccc(C(=O)O)c(O)c2)cc1 | · | · | · | – | ·
COC(=O)c1cc2c(c3c4cc(OC)ccc4n(S(=O)(=O)c4ccc(OC)cc4)c13)C(=O)N(Cc1ccco1)C2 | · | · | · | – | ·
Cc1cc(-c2n[nH]c(=S)n2Cc2ccccc2)cs1 | – | 22 | – | – | –
Cc1cc2sc3ccccc3c(=O)c2c(C)c1O | – | – | 68.7 | – | –
Cc1cc(-c2ccc(N=Nc3c(S(=O)(=O)O)cc4cc(S(=O)(=O)O)cc(N)c4c3O)c(C)c2)ccc1N=Nc1c(S(=O)(=O)O)cc2cc(S(=O)(=O)O)cc(N)c2c1O | – | · | + | · | –
Cc1sc2ncnc(NCC3(N4CCOCC4)CCCCC3)c2c1C | – | – | – | – | –
Cc1cc(NC(=O)COC(=O)C2CCC2)no1 | – | – | – | – | –
COc1ccc(-c2cc(-c3ccco3)[nH]c(=O)c2C#N)cc1OC | – | – | 72.7 | – | –
CC1(C(=O)NCc2ccncc2)Cc2c(-c3cccc(C(F)(F)F)c3)ccnc2O1 (stereo not given) | · | · | · | – | ·
Cc1onc(-c2ccccc2)c1C(=O)Nc1nnc(C(C)C)s1 | – | – | – | – | –
Cn1c(Sc2ccc(C(=O)O)cc2[N+](=O)[O-])nnc1-c1ccccc1 | – | – | 57 | – | –
COCCNC(=O)C1CCCN(S(=O)(=O)c2cccc3nsnc23)C1 (stereo not given) | – | – | 48 | – | –
O=C(NC1CCCCC1)C(c1ccc(C(F)(F)F)cc1)n1c(=O)c(-c2ccccc2)nc2ccccc21 (stereo not given) | · | · | · | – | ·
O=C(c1cccc([N+](=O)[O-])c1)c1ccc2c(c1)C(=O)NC2=O | – | – | 54 | – | –
Cc1c(N2C(=O)c3cccc4cccc(c34)C2=O)cnn1C | – | – | 51.2 | – | –
COc1ccc(NC(=O)Cc2c(F)cccc2Cl)c(OC)c1 | – | – | – | – | –
COCC(=O)OC1CCn2c1nc1c2C(=O)C(C)=C(NC(C)=O)C1=O (stereo not given) | · | · | · | – | ·
O=C(CNC(=O)N1CC(=O)Nc2ccccc21)Nc1ccc(F)c(Cl)c1 | – | – | – | – | –
COc1cccc(C2C(C#N)=C(N)Oc3c2oc(CO)cc3=O)c1OC (stereo not given) | – | – | – | – | –
CCc1nc(Nc2ccccc2F)c2oc3ccccc3c2n1 | – | – | 44 | – | –
CCSc1nnc(-c2ccccc2N=Cc2c(C)[nH]n(-c3ccccc3)c2=O)c(=O)[nH]1 | – | – | – | – | –
COc1ccc2nc3cccc(OC)c3nc2c1 | – | – | 42 | – | –
O=C(COC(=O)C1CCN(S(=O)(=O)c2cccs2)CC1)Nc1ccc(F)cc1F | – | – | – | – | –
SMILES | CHO parental Ca | GPR7 antagonist | OX1R antag-1 | GalR3 antagonist | OX1R antag-2
Cc1nn2c(-c3cccc(NC(=O)c4ccco4)c3)nnc2c2ccccc12 | – | – | – | – | –
Cc1cccc(NC(=O)c2snc3c(=O)[nH]cnc23)c1 | · | – | · | · | ·
COc1cccc(NC(=O)CN(C)C(=O)c2ccccc2Sc2ccccc2C#N)c1 | – | · | 38.8 | – | –
Nc1nc(Nc2cccc(Cl)c2)n[nH]1 | – | – | – | – | –
Cc1ccc(C(CNC(=O)c2ccc(Br)o2)N2CCN(C)CC2)cc1 (stereo not given) | – | · | – | – | –
Oc1ccc2ccccc2c1C=NCc1ccccc1 | – | – | 52 | – | –
CC1CC(=O)N(CC(=O)NC2CCCCC2)c2ccccc2S1 (stereo not given) | – | – | – | – | –
O=C(COC(=O)/C=C/c1ccco1)NCc1ccc(Cl)cc1 | – | · | – | – | –
CCOC(=O)c1cc2cc([N+](=O)[O-])cc(OC)c2oc1=O | – | – | – | – | –

Source: PubChem
